Measured values taken from ChEMBL document CHEMBL1145044, “Novel cationic transport agents for oligonucleotide delivery into primary leukemic cells” (J Med Chem, 2003).

Key:
[1] = Cytotoxicity for relative cell viability compared to untreated control in CEF cells by MTT assay; type: functional, cell-based, Gallus gallus
[2] = Relative uptake of ODN in Primary leukemic cells(PLC) incubated with 0.25 uMol/L of P32-labeled v-myb antisense ODN for 2 hr at a concentration of 2.5 uMol/L; type: functional, Gallus gallus
Outline: (§1)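 Cells were seeded at 1 × 10^6 per well in medium with 10% serum one day ahead. 0.25 µM ³²P-end-labeled v-myb antisense ODN was complexed with agent (final 2.5 µM) in serum-free medium for 30 min at room temperature. Cells were then exposed for 2 h at 37 °C or 41 °C depending on cell type. Membrane-bound ODN was stripped by acid-salt elution. Cells were lysed in proteinase K buffer and counted by liquid scintillation. Uptake is relative to free ODN, mean of ≥3 independent experiments.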

[3] = Cytotoxicity for relative cell viability compared to untreated control in BM2 cells by MTT assay; type: functional, cell-based, Gallus gallus
Outline: (§2)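 MTT reduction by cells exposed to transport agent alone, expressed relative to untreated control cells (100%). The value reported is the agent concentration at which relative viability falls to 50%.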

[4] = Cytotoxicity for relative cell viability compared to untreated control in Primary leukemic cells(PLC) by MTT assay; type: functional, cell-based, Gallus gallus; outline: as §2
[5] = Relative uptake of ODN in BM2 cells incubated with 0.25 uMol/L of P32-labeled v-myb antisense ODN for 2 hr at a concentration of 2.5 uMol/L; type: functional, Gallus gallus; outline: as §1
[6] = Apparent association constant was determined; type: ADME

Compound	IC50 [1] [uM l-1]	Relative ODN uptake [2]	IC50 [3] [uM l-1]	IC50 [4] [uM l-1]	Relative ODN uptake [5]	K ass [6] [M⁻¹]
CCC1=C(C)C2=N/C1=C\c1[nH]c(c(CCC(=O)N(C)CC(O)C(O)C(O)C(O)CO)c1C)/C=c1\[nH]/c(c(CC)c1CC)=C\c1[nH]c(c(C)c1CCC(=O)N(C)CC(O)C(O)C(O)C(O)CO)/C=C1\N=C(C2)C(C)=C1CC (configuration not stated)	10	9.1	10	4.2		
CCC1=C(C)C2=N/C1=C\c1[nH]c(c(CCC(=O)NCCOCCOCCN)c1C)/C=c1\[nH]/c(c(CC)c1CC)=C\c1[nH]c(c(C)c1CCC(=O)NCCOCCOCCN)/C=C1\N=C(C2)C(C)=C1CC	10	4.4		14		
I.I.I.I.O=C(NCCNC1=NCCCN1)c1ccc(-c2c3nc(c(-c4ccc(C(=O)NCCNC5=NCCCN5)cc4)c4ccc([nH]4)c(-c4ccc(C(=O)NCCNC5=NCCCN5)cc4)c4ccc([nH]4)c(-c4ccc(C(=O)NCCNC5=NCCCN5)cc4)c4nc2C=C4)C=C3)cc1	> 20	43.2	> 20	> 20	10.8	268000
CCc1c(C(=O)NC(=N)N)[nH]c(Cc2[nH]c(C(=O)NC(=N)N)c(CC)c2C)c1C.Cl.Cl	15	1.8	> 10	> 20	1.3	
Br.OC[C@@H]1CCN2CC[C@@H](CO)NC2N1		0.77		8.5	2.5	
Cc1ccc(-c2c3nc(c(-c4ccc(C[N+](C)(C)C)cc4)c4ccc([nH]4)c(-c4ccc(C)cc4)c4ccc([nH]4)c(-c4ccc(C[N+](C)(C)C)cc4)c4nc2C=C4)C=C3)cc1.[Cl-].[Cl-]	> 20	67.5	> 20	> 20	16.7	2.2e+06
CCC1=C(C)C2=N/C1=C\c1[nH]c(c(CCC(=O)NCCc3c[nH]cn3)c1C)/C=c1\[nH]/c(c(CC)c1CC)=C\c1[nH]c(c(C)c1CCC(=O)NCCc1c[nH]cn1)/C=C1\N=C(C2)C(C)=C1CC	8.5	2.1		8.5		
I.NCCNC1=NCCCN1	20	3.2		> 20	5.1	
C[N+](C)(C)Cc1ccc(-c2c3nc(c(-c4ccc(C[N+](C)(C)C)cc4)c4ccc([nH]4)c(-c4ccc(C[N+](C)(C)C)cc4)c4ccc([nH]4)c(-c4ccc(C[N+](C)(C)C)cc4)c4nc2C=C4)C=C3)cc1.[Cl-].[Cl-].[Cl-].[Cl-]	10	4.2	10	12	2.5	
C[n+]1ccc(-c2c3nc(c(-c4cc[n+](C)cc4)c4ccc([nH]4)c(-c4cc[n+](C)cc4)c4ccc([nH]4)c(-c4cc[n+](C)cc4)c4nc2C=C4)C=C3)cc1 [TMPYP4]	15	1.2		> 20	3.8	
Cl.Cl.Cl.Cl.O=C(NCC1CCN2CCC(CO)N=C2N1)c1ccc(-c2c3nc(c(-c4ccc(C(=O)NCC5CCN6CCC(CO)N=C6N5)cc4)c4ccc([nH]4)c(-c4ccc(C(=O)NCC5CCN6CCC(CO)N=C6N5)cc4)c4ccc([nH]4)c(-c4ccc(C(=O)NCC5CCN6CCC(CO)N=C6N5)cc4)c4nc2C=C4)C=C3)cc1 (configuration not stated)	15	13.4	15	> 20		
